Measured values collected from several papers.
Target: Kappa-type opioid receptor (OPRK1, Homo sapiens, UniProt P41145)

COC(=O)C(c1ccccc1)C1CCCCN1 (stereo not shown)  IC50 (ligand displacement, radioligand): 6900 nM
C[C@H]1[C@H]2Cc3ccc(O)cc3[C@]1(C)CCN2CC1CC1  Ki (cell-free assay): 0.95 nM
Cc1cc(O)cc(C)c1C[C@H](N)C(=O)N1CCc2ccc(Cc3ccc(N)cc3)cc2C1  Ki (ligand displacement, radioligand; cell membranes): 91 nM
Cc1cc(O)cc(C)c1C[C@H](N)C(=O)N1Cc2ccccc2CC1C(=O)NCC(=O)NC(Cc1ccc(Cl)cc1)C(=O)N(C)CCC[C@@]1(c2ccc(F)cc2)OCc2cc(C#N)ccc21 (stereo in doubt)  Ki (cell-free assay): 91 nM
CC(CCc1ccc(O)cc1)NCCc1ccc(O)c(O)c1 (stereo not shown)  IC50 (ligand displacement, radioligand): 5300 nM
Cc1ccccc1Cc1ccc2c(c1)CN(C(=O)[C@@H](N)Cc1c(C)cc(O)cc1C)CC2  Ki (ligand displacement, radioligand; cell membranes): 1.2 nM
Cc1cc(O)cc(C)c1C[C@H](N)C(=O)N[C@H](C)C(=O)NCC(=O)N[C@@H](Cc1ccc(Cl)cc1)C(=O)N(C)CCC[C@@]1(c2ccc(F)cc2)OCc2cc(C#N)ccc21  Ki (cell-free assay): 37 nM
CCCO[C@@]12Cc3cc(-c4ccccc4)cnc3[C@@H]3Oc4c(O)ccc5c4[C@@]31CCN(CC1CC1)[C@@H]2C5  Ki (cell-free assay): 252 nM
COC(=O)/C=C/C(=O)N[C@@H]1CC[C@@]2(O)[C@H]3Cc4ccc(O)c5c4[C@@]2(CCN3CC2CC2)[C@H]1O5  IC50 (ligand displacement, radioligand; cell membranes): 7.78 nM
CN[C@]1(c2ccccc2Cl)CCCCC1=O  IC50 (ligand displacement, radioligand): 13000 nM
COc1ncccc1-c1cnn2ccc(N3CCN(C(=O)OC(C)C)CC3)nc12  IC50 (cell-free assay): > 30000 nM
COc1ccc(C(=O)Nc2ccccc2CCC2CCCCN2C)cc1 (stereo not shown)  IC50 (ligand displacement, radioligand): 3600 nM
Cc1cc(O)cc(C)c1C[C@H](N)C(=O)N1CCc2ccc(Cc3cccc([N+](=O)[O-])c3)cc2C1  Ki (ligand displacement, radioligand; cell membranes): 2.5 nM
